Measurements taken from ChEMBL document CHEMBL3102852, “Design, synthesis and cytotoxic activity of novel sulfonylurea derivatives of podophyllotoxin” (Bioorg Med Chem, 2014).

How the values were obtained:
Type in all cases: functional, cell-based
[1] = Cytotoxicity against multidrug-resistant human KBVIN cells after 72 hrs by sulforhodamine B assay
Outline: (§1)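 Cells seeded at 3-5 × 10^3 per well in RPMI-1640 with 10% FBS containing various sample concentrations, incubated 72 h. Attached cells fixed with cold 50% trichloroacetic acid for 30 min, stained with 0.04% SRB for 30 min, bound dye solubilized in 10 mM Tris-base, absorbance read at 515 nm. Triplicate experiments; KBvin is a vincristine-selected MDR KB subline.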

KB = test: Cytotoxicity against human KB cells after 72 hrs by sulforhodamine B assay; outline: as §1
A549 = test: Cytotoxicity against human A549 cells after 72 hrs by sulforhodamine B assay; settings: A549, 72 h; outline: as §1
DU-145 = test: Cytotoxicity against human DU145 cells after 72 hrs by sulforhodamine B assay; settings: DU-145, 72 h; outline: as §1

COc1cc([C@@H]2c3cc4c(cc3[C@@H](NC(=O)NS(=O)(=O)c3ccccc3)[C@H]3COC(=O)[C@H]23)OCO4)cc(OC)c1O
IC50 [1]: 8.76 µM
IC50 (KB): 8.38 µM
IC50 (A549): 8.25 µM
IC50 (DU-145): 8.1 µM

COc1ccc(S(=O)(=O)NC(=O)N[C@@H]2c3cc4c(cc3[C@@H](c3cc(OC)c(O)c(OC)c3)[C@H]3C(=O)OC[C@@H]32)OCO4)cc1
IC50 [1]: 8.79 µM
IC50 (KB): 9.49 µM
IC50 (A549): 7.67 µM
IC50 (DU-145): 9.66 µM

COc1cc([C@@H]2c3cc4c(cc3[C@@H](NC(=O)NS(=O)(=O)c3ccc(C)cc3)[C@H]3COC(=O)[C@H]23)OCO4)cc(OC)c1O
IC50 [1]: > 20 µM
IC50 (KB): > 20 µM
IC50 (A549): > 20 µM
IC50 (DU-145): > 20 µM

COc1cc([C@@H]2c3cc4c(cc3[C@@H](NC(=O)NS(=O)(=O)c3ccc(C(C)C)cc3)[C@H]3COC(=O)[C@H]23)OCO4)cc(OC)c1O
IC50 [1]: 8.35 µM
IC50 (KB): 9.51 µM
IC50 (A549): 7.72 µM
IC50 (DU-145): 9.32 µM

COc1cc([C@@H]2c3cc4c(cc3[C@@H](NC(=O)NS(=O)(=O)c3ccc(F)cc3)[C@H]3COC(=O)[C@H]23)OCO4)cc(OC)c1O
IC50 [1]: 7.92 µM
IC50 (KB): 9 µM
IC50 (A549): 7.82 µM
IC50 (DU-145): 9.61 µM

COc1cc([C@@H]2c3cc4c(cc3[C@@H](NC(=O)NS(=O)(=O)c3ccc(Cl)cc3)[C@H]3COC(=O)[C@H]23)OCO4)cc(OC)c1O
IC50 [1]: 7.95 µM
IC50 (KB): 10.6 µM
IC50 (A549): 9.03 µM
IC50 (DU-145): 11.5 µM

COc1cc([C@@H]2c3cc4c(cc3[C@@H](NC(=O)NS(=O)(=O)Cc3ccccc3)[C@H]3COC(=O)[C@H]23)OCO4)cc(OC)c1O
IC50 [1]: 14 µM
IC50 (KB): 11.8 µM
IC50 (A549): 8.63 µM
IC50 (DU-145): 11.2 µM

COc1ccc(S(=O)(=O)NC(=O)N[C@@H]2c3cc4c(cc3[C@@H](c3cc(OC)c(O)c(OC)c3)[C@H]3C(=O)OC[C@@H]32)OCO4)c(OC)c1
IC50 [1]: 8.56 µM
IC50 (KB): 8.08 µM
IC50 (A549): 8 µM
IC50 (DU-145): 8.51 µM

COc1cc([C@@H]2c3cc4c(cc3[C@@H](NC(=O)NS(=O)(=O)c3ccc5ccccc5c3)[C@H]3COC(=O)[C@H]23)OCO4)cc(OC)c1O
IC50 [1]: 8.62 µM
IC50 (KB): 9.7 µM
IC50 (A549): 8.49 µM
IC50 (DU-145): 10.5 µM

COc1cc([C@@H]2c3cc4c(cc3[C@@H](NC(=O)NS(C)(=O)=O)[C@H]3COC(=O)[C@H]23)OCO4)cc(OC)c1OC
IC50 [1]: > 20 µM
IC50 (KB): > 20 µM
IC50 (A549): > 20 µM
IC50 (DU-145): > 20 µM

CCS(=O)(=O)NC(=O)N[C@@H]1c2cc3c(cc2[C@@H](c2cc(OC)c(OC)c(OC)c2)[C@H]2C(=O)OC[C@@H]21)OCO3
IC50 [1]: > 20 µM
IC50 (KB): > 20 µM
IC50 (A549): > 20 µM
IC50 (DU-145): > 20 µM

COc1cc([C@@H]2c3cc4c(cc3[C@@H](NC(=O)NS(=O)(=O)c3ccccc3)[C@H]3COC(=O)[C@H]23)OCO4)cc(OC)c1OC
IC50 [1]: 1.76 µM
IC50 (KB): 1.41 µM
IC50 (A549): 1.6 µM
IC50 (DU-145): 1.44 µM

COc1cc([C@@H]2c3cc4c(cc3[C@@H](NC(=O)NS(=O)(=O)c3ccc(C)cc3)[C@H]3COC(=O)[C@H]23)OCO4)cc(OC)c1OC
IC50 [1]: > 20 µM
IC50 (KB): > 20 µM
IC50 (A549): > 20 µM
IC50 (DU-145): > 20 µM

COc1cc([C@@H]2c3cc4c(cc3[C@@H](NC(=O)NS(=O)(=O)c3ccc(Cl)cc3)[C@H]3COC(=O)[C@H]23)OCO4)cc(OC)c1OC
IC50 [1]: 2.01 µM
IC50 (KB): 1.72 µM
IC50 (A549): 1.89 µM
IC50 (DU-145): 1.75 µM

COc1cc([C@@H]2c3cc4c(cc3[C@@H](NC(=O)NS(C)(=O)=O)[C@H]3COC[C@H]23)OCO4)cc(OC)c1OC
IC50 [1]: > 20 µM
IC50 (KB): > 20 µM
IC50 (A549): > 20 µM
IC50 (DU-145): > 20 µM

COc1cc([C@@H]2c3cc4c(cc3[C@@H](NC(=O)NS(=O)(=O)c3ccc(C(C)C)cc3)[C@H]3COC[C@H]23)OCO4)cc(OC)c1OC
IC50 [1]: 13.2 µM
IC50 (KB): 11 µM
IC50 (A549): 11.8 µM
IC50 (DU-145): 11.9 µM

COc1ccc(S(=O)(=O)NC(=O)N[C@@H]2c3cc4c(cc3[C@@H](c3cc(OC)c(OC)c(OC)c3)[C@H]3COC[C@@H]32)OCO4)c(OC)c1
IC50 [1]: > 20 µM
IC50 (KB): 12 µM
IC50 (A549): 14.9 µM
IC50 (DU-145): 14.3 µM

COc1cc([C@@H]2c3cc4c(cc3[C@@H](NC(=O)NS(C)(=O)=O)[C@H]3COC(=O)[C@H]23)OCO4)cc(OC)c1O
IC50 [1]: > 20 µM
IC50 (KB): > 20 µM
IC50 (A549): > 20 µM
IC50 (DU-145): > 20 µM

CCS(=O)(=O)NC(=O)N[C@@H]1c2cc3c(cc2[C@@H](c2cc(OC)c(O)c(OC)c2)[C@H]2C(=O)OC[C@@H]21)OCO3
IC50 [1]: > 20 µM
IC50 (KB): > 20 µM
IC50 (A549): > 20 µM
IC50 (DU-145): > 20 µM

CCCCS(=O)(=O)NC(=O)N[C@@H]1c2cc3c(cc2[C@@H](c2cc(OC)c(O)c(OC)c2)[C@H]2C(=O)OC[C@@H]21)OCO3
IC50 [1]: 14 µM
IC50 (KB): 10.9 µM
IC50 (A549): 7.96 µM
IC50 (DU-145): 11.9 µM

COc1cc([C@@H]2c3cc4c(cc3[C@@H](O[C@@H]3O[C@@H]5CO[C@@H](C)O[C@H]5[C@H](O)[C@H]3O)[C@H]3COC(=O)[C@H]23)OCO4)cc(OC)c1O [ETOPOSIDE]
IC50 [1]: > 20 µM
